This note sets out measurements from ChEMBL document CHEMBL1154352, “Toll-like receptor 7 selective synthetic oligoribonucleotide agonists: synthesis and structure-activity relationship studies” (J Med Chem, 2009).

The test system of test [1] is Splenocyte. The experiment in a line: Immunomodulatory activity in C57BL/6 mouse splenocytes bearing TLR7 receptor assessed as IL12 release at 100 ug/ml after 24 hrs by ELISA. The class given is functional, cell-based. In a few lines: (§1)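 C57BL/6 splenocytes in RPMI 1640 with 10% FBS, penicillin/streptomycin, 2 mM L-glutamine, plated at 5 × 10^6 cells/mL; compounds in PBS added, 37 °C for 24 h. Supernatant IL-12 and IL-6 by ELISA; representative of three independent experiments.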
A general note: In an ELISA, binding on a coated surface is turned into a signal by an enzyme label.

The target of test [2] is T1, Toll-like receptor 7 (Homo sapiens) (UniProt Q9NYK1).
T1 sequence (whole entry): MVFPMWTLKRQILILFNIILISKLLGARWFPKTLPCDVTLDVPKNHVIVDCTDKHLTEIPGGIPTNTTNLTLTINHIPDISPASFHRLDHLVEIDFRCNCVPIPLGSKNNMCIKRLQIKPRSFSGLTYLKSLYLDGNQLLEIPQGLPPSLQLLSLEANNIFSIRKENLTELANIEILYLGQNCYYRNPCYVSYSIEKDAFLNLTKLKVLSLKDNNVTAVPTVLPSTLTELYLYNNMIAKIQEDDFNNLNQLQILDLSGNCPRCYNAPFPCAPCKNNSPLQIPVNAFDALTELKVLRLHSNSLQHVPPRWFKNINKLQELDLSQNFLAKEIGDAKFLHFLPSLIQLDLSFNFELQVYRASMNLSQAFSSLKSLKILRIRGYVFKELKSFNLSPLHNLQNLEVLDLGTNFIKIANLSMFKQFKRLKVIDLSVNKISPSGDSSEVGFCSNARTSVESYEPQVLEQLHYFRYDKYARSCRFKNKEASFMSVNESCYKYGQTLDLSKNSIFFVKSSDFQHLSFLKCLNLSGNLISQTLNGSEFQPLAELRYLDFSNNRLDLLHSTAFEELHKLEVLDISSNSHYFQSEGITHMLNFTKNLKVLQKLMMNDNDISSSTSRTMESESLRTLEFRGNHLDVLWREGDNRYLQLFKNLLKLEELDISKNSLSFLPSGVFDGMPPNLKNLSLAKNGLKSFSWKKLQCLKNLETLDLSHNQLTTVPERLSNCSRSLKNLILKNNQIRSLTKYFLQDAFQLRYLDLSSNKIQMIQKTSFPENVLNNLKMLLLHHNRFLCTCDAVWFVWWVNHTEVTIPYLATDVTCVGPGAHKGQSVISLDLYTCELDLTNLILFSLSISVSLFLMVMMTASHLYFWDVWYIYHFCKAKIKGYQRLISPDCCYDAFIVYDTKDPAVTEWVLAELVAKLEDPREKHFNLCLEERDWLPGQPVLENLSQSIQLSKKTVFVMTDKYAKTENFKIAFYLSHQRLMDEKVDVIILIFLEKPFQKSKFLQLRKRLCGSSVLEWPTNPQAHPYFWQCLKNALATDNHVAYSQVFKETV
The experiment in a line: Activation of human TLR7 expressed in HEK293XL assessed as fold induction of NF-kappaB activity at 50 ug/ml after 18 hrs by reporter gene assay relative to control. The procedure, abridged:
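HEK293 cells stably expressing human TLR7 or TLR8, transiently transfected with SEAP reporter plasmid; medium replaced, SIMRA compounds added, 18 h incubation. Supernatant SEAP measured by QuantiBlue; expressed as fold increase in NF-κB activity over PBS control. Tabulated data at 50 μg/mL, representative of three independent experiments.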

Test [3] concerns PBMC. Kind of test: Immunomodulatory activity in human PBMC assessed as induction of IL12 at 100 ug/ml after 24 hrs. The class given is functional, cell-based. The procedure, abridged:
(§2)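 Human PBMCs plated at 5 × 10^6 cells/mL; compounds dissolved in PBS added at various concentrations, 37 °C for 24 h. Supernatant cytokines/chemokines quantified with human Luminex multiplex kit.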

The subject of test [4] is Splenocyte. The experiment in a line: Immunomodulatory activity in C57BL/6 mouse splenocytes bearing TLR7 receptor assessed as IL6 release at 100 ug/ml after 24 hrs by ELISA. The format is functional, cell-based. In a few lines:
as §1

The subject of test [5] is PBMC. Kind of test: Immunomodulatory activity in human PBMC assessed as induction of TNFalpha at 100 ug/ml after 24 hrs. The format is functional, cell-based. In a few lines:
as §2

Test [6] concerns the target T2, Toll-like receptor 9 (Mus musculus) (UniProt Q9EQU3).
T2 sequence (whole entry): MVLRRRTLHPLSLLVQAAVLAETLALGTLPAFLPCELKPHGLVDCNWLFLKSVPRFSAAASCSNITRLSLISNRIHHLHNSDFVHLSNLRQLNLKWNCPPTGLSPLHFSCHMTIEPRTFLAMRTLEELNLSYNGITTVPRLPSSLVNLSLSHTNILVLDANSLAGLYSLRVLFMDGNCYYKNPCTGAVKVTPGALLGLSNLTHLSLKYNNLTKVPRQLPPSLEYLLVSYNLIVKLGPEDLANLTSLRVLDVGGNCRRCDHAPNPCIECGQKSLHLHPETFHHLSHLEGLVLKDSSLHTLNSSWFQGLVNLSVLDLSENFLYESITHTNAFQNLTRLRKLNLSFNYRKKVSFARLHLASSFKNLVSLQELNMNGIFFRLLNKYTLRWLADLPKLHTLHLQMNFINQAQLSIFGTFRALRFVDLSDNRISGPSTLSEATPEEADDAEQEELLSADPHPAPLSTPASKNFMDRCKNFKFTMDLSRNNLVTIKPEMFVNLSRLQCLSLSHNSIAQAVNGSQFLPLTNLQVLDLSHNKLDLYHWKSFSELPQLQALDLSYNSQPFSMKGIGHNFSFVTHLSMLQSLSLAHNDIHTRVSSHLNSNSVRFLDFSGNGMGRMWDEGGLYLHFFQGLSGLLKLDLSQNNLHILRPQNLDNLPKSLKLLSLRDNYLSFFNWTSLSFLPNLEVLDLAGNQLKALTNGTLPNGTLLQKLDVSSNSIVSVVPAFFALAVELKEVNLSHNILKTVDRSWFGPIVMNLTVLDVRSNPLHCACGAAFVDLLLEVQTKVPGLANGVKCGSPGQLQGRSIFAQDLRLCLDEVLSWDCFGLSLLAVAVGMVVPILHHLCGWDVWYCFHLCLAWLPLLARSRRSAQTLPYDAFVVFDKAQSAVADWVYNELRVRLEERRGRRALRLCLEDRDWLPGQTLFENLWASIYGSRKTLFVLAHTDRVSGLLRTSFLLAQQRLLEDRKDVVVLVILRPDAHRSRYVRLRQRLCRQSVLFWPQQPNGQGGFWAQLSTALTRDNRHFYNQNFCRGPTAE
The experiment in a line: Activation of mouse TLR9 expressed in HEK293 assessed as induction of NF-kappaB activity reporter gene assay. The format is cell-based. (In general: Reporter assays use an easily measured gene product as a stand-in for the process of interest.)

Activity calls are given as the source filed them. No cut-off for these calls is given here.

In the case of `Nc1ccn([C@@H]2O[C@H](CO)[C@@H](OP(=O)(S)OC[C@H]3O[C@@H](n4ccc(=O)[nH]c4=O)[C@H](O)[C@@H]3OP(=O)(S)OC[C@H]3O[C@@H](n4ccc(=O)[nH]c4=O)[C@H](O)[C@@H]3OP(=O)(S)OC[C@H]3O[C@@H](n4ccc5c(=O)[nH]c(N)nc54)[C@H](O)[C@@H]3OP(=O)(S)OC[C@H]3O[C@@H](n4ccc(=O)[nH]c4=O)[C@H](O)[C@@H]3OP(=O)(S)OC[C@H]3O[C@@H](n4ccc5c(=O)[nH]c(N)nc54)[C@H](O)[C@@H]3OP(=O)(S)OC[C@H]3O[C@@H](n4cnc5c(N)ncnc54)[C@H](O)[C@@H]3OP(=O)(S)OC[C@H]3O[C@@H](n4ccc5c(=O)[nH]c(N)nc54)[C@H](O)[C@@H]3OP(=O)(S)OC[C@H]3O[C@@H](n4ccc(N)nc4=O)[C@H](O)[C@@H]3OP(=O)(S)OC[C@H]3O[C@@H](n4ccc(=O)[nH]c4=O)[C@H](O)[C@@H]3OP(=O)(S)OC[C@H]3O[C@@H](n4ccc(=O)[nH]c4=O)[C@H](O)[C@@H]3OP(=O)(S)OCC(O)COP(=O)(S)O[C@H]3[C@@H](O)[C@H](n4ccc(=O)[nH]c4=O)O[C@@H]3COP(=O)(S)O[C@H]3[C@@H](O)[C@H](n4ccc(=O)[nH]c4=O)O[C@@H]3COP(=O)(S)O[C@H]3[C@@H](O)[C@H](n4ccc(N)nc4=O)O[C@@H]3COP(=O)(S)O[C@H]3[C@@H](O)[C@H](n4ccc5c(=O)[nH]c(N)nc54)O[C@@H]3COP(=O)(S)O[C@H]3[C@@H](O)[C@H](n4cnc5c(N)ncnc54)O[C@@H]3COP(=O)(S)O[C@H]3[C@@H](O)[C@H](n4ccc5c(=O)[nH]c(N)nc54)O[C@@H]3COP(=O)(S)O[C@H]3[C@@H](O)[C@H](n4ccc(=O)[nH]c4=O)O[C@@H]3COP(=O)(S)O[C@H]3[C@@H](O)[C@H](n4ccc5c(=O)[nH]c(N)nc54)O[C@@H]3COP(=O)(S)O[C@H]3[C@@H](O)[C@H](n4ccc(=O)[nH]c4=O)O[C@@H]3COP(=O)(S)O[C@H]3[C@@H](O)[C@H](n4ccc(=O)[nH]c4=O)O[C@@H]3COP(=O)(S)O[C@H]3[C@@H](O)[C@H](n4ccc(N)nc4=O)O[C@@H]3CO)[C@H]2O)c(=O)n1` (some centres not stated), the result in test [1] and in test [4] was Active. For the same compound, in test [2], the fold change (FC) turned out to be 28.9. Also, the Activity in test [3] was 1020 pg/mL; in test [5], 403 pg/mL. Besides, the outcome in test [6] was inactive.

With `Nc1ccn([C@@H]2O[C@H](COP(=O)(S)O[C@H]3[C@@H](O)[C@H](n4cnc5c(N)ncnc54)O[C@@H]3COP(=O)(S)O[C@H]3[C@@H](O)[C@H](n4cnc5c(N)ncnc54)O[C@@H]3CO)[C@@H](OP(=O)(S)OC[C@H]3O[C@@H](n4ccc(=O)[nH]c4=O)[C@H](O)[C@@H]3OP(=O)(S)OC[C@H]3O[C@@H](n4ccc5c(=O)[nH]c(N)nc54)[C@H](O)[C@@H]3OP(=O)(S)OC[C@H]3O[C@@H](n4cnc5c(N)ncnc54)[C@H](O)[C@@H]3OP(=O)(S)OC[C@H]3O[C@@H](n4ccc(N)nc4=O)[C@H](O)[C@@H]3OP(=O)(S)OC[C@H]3O[C@@H](n4ccc5c(=O)[nH]c(N)nc54)[C@H](O)[C@@H]3OP(=O)(S)OC[C@H]3O[C@@H](n4ccc(N)nc4=O)[C@H](O)[C@@H]3OP(=O)(S)OC[C@H]3O[C@@H](n4ccc(=O)[nH]c4=O)[C@H](O)[C@@H]3OP(=O)(S)OC[C@H]3O[C@@H](n4ccc(=O)[nH]c4=O)[C@H](O)[C@@H]3OP(=O)(S)OCC(O)COP(=O)(S)O[C@H]3[C@@H](O)[C@H](n4ccc(=O)[nH]c4=O)O[C@@H]3COP(=O)(S)O[C@H]3[C@@H](O)[C@H](n4ccc(=O)[nH]c4=O)O[C@@H]3COP(=O)(S)O[C@H]3[C@@H](O)[C@H](n4ccc(N)nc4=O)O[C@@H]3COP(=O)(S)O[C@H]3[C@@H](O)[C@H](n4ccc5c(=O)[nH]c(N)nc54)O[C@@H]3COP(=O)(S)O[C@H]3[C@@H](O)[C@H](n4ccc(N)nc4=O)O[C@@H]3COP(=O)(S)O[C@H]3[C@@H](O)[C@H](n4cnc5c(N)ncnc54)O[C@@H]3COP(=O)(S)O[C@H]3[C@@H](O)[C@H](n4ccc5c(=O)[nH]c(N)nc54)O[C@@H]3COP(=O)(S)O[C@H]3[C@@H](O)[C@H](n4ccc(=O)[nH]c4=O)O[C@@H]3COP(=O)(S)O[C@H]3[C@@H](O)[C@H](n4ccc(N)nc4=O)O[C@@H]3COP(=O)(S)O[C@H]3[C@@H](O)[C@H](n4cnc5c(N)ncnc54)O[C@@H]3COP(=O)(S)O[C@H]3[C@@H](O)[C@H](n4cnc5c(N)ncnc54)O[C@@H]3CO)[C@H]2O)c(=O)n1` (some centres not stated), the result in test [1] and in test [4] was Active. In test [2], the fold change (FC) stood at 21.5. Further, the Activity in test [3] was 250 pg/mL; in test [5], 20.3 pg/mL. Further, the result in test [6] was inactive.
